# MC4R antag cAMP = antagonists of human melanocortin 4 receptor (MC4R); inhibition, % at 6.5 µM; MC4R-expressing cells, MTII-stimulated cAMP, LANCE TR-FRET; AID 540295; actives 0.48% (n = 360,000);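 active = inhibition above its plate's cutoff, the mean of tested wells on that plate plus 3 SD, cut at about 29% in these data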;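 also: 0% = Melanotan II alone and 100% = Melanotan II plus saturating MCL0020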
# Target sequence (P32245 whole entry, looked up): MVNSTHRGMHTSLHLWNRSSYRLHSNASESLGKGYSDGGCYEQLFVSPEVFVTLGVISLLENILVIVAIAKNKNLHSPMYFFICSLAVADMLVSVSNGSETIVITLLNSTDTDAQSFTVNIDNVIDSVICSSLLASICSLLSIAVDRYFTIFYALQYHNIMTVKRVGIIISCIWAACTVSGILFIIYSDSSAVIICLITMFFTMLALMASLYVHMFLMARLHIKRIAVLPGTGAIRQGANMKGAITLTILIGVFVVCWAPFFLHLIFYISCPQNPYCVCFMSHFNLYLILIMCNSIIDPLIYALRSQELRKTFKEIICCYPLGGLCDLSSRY
#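 Assay system: U2OS cells stably expressing human melanocortin 4 receptor (MC4R) / Dosing: 6.5 µM / Timing: compound 30 min, challenge 1 h, detection 1 h / Measured by: Eu-cAMP/anti-cAMP TR-FRET, emission 671 nm / Replicates: singlicate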
# GalR3 antag = blocks the human galanin receptor 3. O60755. HEK293 GalR3-CNG cAMP membrane potential fluorescence; galR3 body fused to GalR1 C-terminus. inhibition, % at 3 µM. actives 0.44% (n = 360,000). AID 651719;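 active = inhibition above the screen-wide average plus 3 SD, cut at about 13% in these data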;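 also: forskolin and galanin both at EC90 stimulate the cells; cAMP rise reported by CNG channel membrane potential dye signal; 0% = forskolin plus galanin with DMSO and 100% = forskolin alone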
# Target sequence (O60755 1-299 limits assumed): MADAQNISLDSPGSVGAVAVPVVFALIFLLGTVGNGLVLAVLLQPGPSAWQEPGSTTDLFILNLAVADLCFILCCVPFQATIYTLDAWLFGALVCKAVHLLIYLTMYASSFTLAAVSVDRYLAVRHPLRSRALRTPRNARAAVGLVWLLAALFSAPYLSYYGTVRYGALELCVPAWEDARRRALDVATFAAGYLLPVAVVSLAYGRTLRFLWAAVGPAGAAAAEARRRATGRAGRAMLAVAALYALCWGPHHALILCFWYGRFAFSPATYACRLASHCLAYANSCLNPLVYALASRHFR
# MC4R barr agon = activates human MC4R beta-arrestin recruitment | U2OS MC4R beta-arrestin complementation, luminescence; percent of melanotan II response, DMSO zero | activation, % at 8.9 µM | actives 0.98% (n = 360,000) | P32245;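 active = activation above a per-plate cutoff, the mean activation of sample wells on that plate plus 3 SD, cut at about 8% in these data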
# Calb FLC = affects C. albicans growth with fluconazole; growth inhibition, % (concentration not given with the values); C. albicans CaCi-2 + fluconazole, Alamar Blue growth, 48 h; actives 0.57% (n = 300,000);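 active = growth inhibition above about 58% in most replicates, limit read from the data, passing the limit was not always enough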;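 also: all wells also contain fluconazole at 8 µg/ml as a sub-toxic cotreatment; 0% = median of DMSO wells and 100% = median of geldanamycin control wells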
# Efflux pump inh = antifungal efflux pump inhibition, Nile Red retention; S. cerevisiae Candida pump triplex; inhibition, % at 10 µM; actives 0.44% (n = 330,000); AID 485275;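 active = plate passing quality check with inhibition over a set limit, or well fluorescence over plate mean plus 4 SD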;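 also: Nile Red retained in pooled yeast measured as flow cytometry median fluorescence; 0% = buffer negative control and 100% = Enniatin B positive control; higher means more Nile Red kept so more efflux inhibition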
# TAG inh = triacylglycerol accumulation inhibition | H9c2 cells, Nile Red lipid (TAG) fluorescence; cells loaded with 200 µM oleic acid | inhibition, % at 12.5 µM | actives 0.66% (n = 230,000);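 active = pattern-corrected inhibition of lipid staining of at least 50% with the nuclear-stain viability signal not falling by more than 50%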;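 also: 0% = DMSO wells and 100% = triacsin C control wells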
# MC4R barr ag = human MC4R beta-arrestin agonism confirmation; activation, % at 8.9 µM; shares compounds with MC4R barr agon; actives 31% (n = 2,400); AID 602192; U2OS MC4R beta-arrestin recruitment, luminescence; scaled DMSO 0%, Melanotan II 100%;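 active = mean activation across replicates above the hit cutoff set in the earlier primary screen, cut at about 8% in these data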
# MOR DOR agonist = OPRM1-OPRD1 heterodimer agonism counter-screen. activation, % at 9.2 µM. U2OS PathHunter beta-arrestin, beta-gal luminescence; percent of deltorphin B response, DMSO zero. shares compounds with MC4R barr agon. actives 5.8% (n = 2,400);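 active = mean activation across replicates exceeds the hit threshold derived in the earlier primary screen, cut at about 18% in these data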;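 also: 100% = deltorphin B at 0.9 µM final and 0% = DMSO alone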
# The depositor's hits bear a star; ? = inconclusive; . = not tested or not shown. Only some compounds are listed: those with a hit (about 2.9% of all), similar ones and a draw of the others.
SMILES,MC4R antag cAMP,GalR3 antag,MC4R barr agon,Calb FLC,Efflux pump inh,TAG inh,MC4R barr ag,MOR DOR agonist
NC(=O)c1ncn([C@@H]2O[C@H](C(=O)Nc3ccc(C(=O)N4CCCCC4)cc3)[C@@H](O)[C@H]2O)n1,.,-4,.,.,.,.,.,.
Fc1cc(Br)ccc1Nc1nc2ccccc2n2nnnc12,-1,6,14*,1,0,-4,9.6*,5
Nc1ccc(N=Nc2ccccc2O)c(N)c1,7,-6,-1,-5,0,15,.,.
O=C(/C=C/c1cc2c(cc1Br)OCO2)NCc1ccc(F)cc1,3,-1,8,14,0,-70,.,.
COC(=O)COc1ccc2oc(=O)cc(-c3cc4ccccc4o3)c2c1,-11,8,16*,0,0,.,5,3
C[C@H](CO)N1C[C@H](C)[C@@H](CN(C)Cc2ccncc2)Oc2c(NC(=O)C3CCCCC3)cccc2C1=O,1,-3,-2,.,0,2,.,.
COc1ccc(C(=O)Nc2ccc(OCc3ccccc3)cc2)cc1[N+](=O)[O-],0,-5,30*,-15,0,4,10*,7
COc1ccc2nc(C)cc(SCC(=O)NNC(=O)COc3ccccc3)c2c1,9,-4,0,-3,0,20,.,.
Cc1ccc(C)c(N2CCN(C3C(=O)Nc4ccccc4-n4nnnc43)CC2)c1 (stereo not given),.,-5,.,.,.,.,.,.
COc1ccc(C(C(=O)NC(C)(C)C)N(CCC(C)C)C(=O)CCC(=O)Nc2cc(C)on2)cc1 (stereo not given),-2,-10,3,6,0,.,.,.
C(=N\NC1=Nc2cccc3cccc1c23)/c1ccccc1,-8,0,14*,16,0,.,1,4
O=C(Nc1ccc(-c2nc3ccccc3[nH]2)cc1)c1ccccc1NS(=O)(=O)c1ccc(F)cc1,25,-2,15*,16,0,.,6,2
O=C(O)c1ccc(N/N=C/c2ccc(-c3cc(Cl)ccc3Cl)o2)cc1,18,0,1,7,0,19,.,.
CCOC(=O)N1CCN(C(=O)C[C@@H]2C[C@@]3(C(=O)OC)CC(C)(C)CC=C3N(Cc3ccc4c(c3)OCO4)C2=O)CC1,.,-2,.,.,.,.,.,.
O=C(CCCCn1c(=O)c2ccccc2n(CC(=O)Nc2ccc(F)cc2)c1=O)NCc1ccco1,16,1,0,-6,0,-9,.,.
COC(=O)c1sc(NC(=O)/C=C/c2ccc(C)o2)nc1C,-1,-6,12*,-17,0,.,4,1
CCSc1nnc(-c2ccc(Cl)cc2)c2ccccc12,2,-3,19*,?,0,-30,-2,3
CCn1c2ccccc2c2cc(N)ccc21,12,1,-2,-3,0,.,.,.
O=C(O)CN1C(=O)/C(=C\c2ccccc2OCc2ccc(Cl)cc2)SC1=S,-2,-10,-1,15,0,.,.,.
O=C1Nc2ccccc2O/C1=C\c1ccccc1,11,-11,13*,3,0,.,1,5
CCCOc1c(Br)cc(C(=O)OCC(=O)NC(=O)c2cccn2C)cc1OC,1,-2,18*,.,0,2,8.6*,7
Cn1c(SCC(=O)Nc2cc(Cl)cc(Cl)c2)nnc1-c1ccc2nonc2c1,-6,4,36*,-1,0,14,8,8
Cc1ccc(NC(=O)CSC2=Nc3ccccc3C3CC=NN23)c(C)c1 (stereo not given),-3,-6,-2,-1,0,9,.,.
COc1ccc(C2CC=C(C(C)=O)CN2S(=O)(=O)c2ccc(C)cc2)cc1 (stereo not given),.,-7,.,.,.,.,.,.
Cc1ccsc1C(=O)Nc1ccc(OCc2ccccc2)cc1,15,-4,9.7*,5,0,.,0,3
SMILES,MC4R antag cAMP,GalR3 antag,MC4R barr agon,Calb FLC,Efflux pump inh,TAG inh,MC4R barr ag,MOR DOR agonist
Cc1ccc(OCc2ccc(C(=O)Nc3nccs3)o2)cc1,-5,-4,15*,-11,0,1,2,3
O=C(/C=C/c1ccc(Cl)cc1)NC(=S)Nc1ccc(N2CCOCC2)c(Cl)c1,11,-3,15*,3,0,.,7,5
C=CCn1c(Cn2c(-c3cnccn3)nc3ccccc32)nc2ccccc21,.,-5,.,.,.,.,.,.
CCCCCc1ccnc(CC(=O)c2ccc(OC)cc2)c1,17,-4,0,.,.,-25,.,.
CNC(=O)C[C@H]1C(=O)N(CCc2ccccc2)C[C@@H]1CSC,1,-4,1,.,.,12,.,.
COc1ccc(-c2cc(CNc3nc(NCc4ccccc4OC)nc4ccsc34)on2)cc1,5,-2,1,.,.,8,.,.
O=C(CSc1ncn(-c2ccccc2)n1)Nc1nc(-c2ccccc2)cs1,7,-5,6,6,0,.,.,.
NS(=O)(=O)c1ccc(CCNc2nc3c(-c4cccc(F)c4)nnn3c3ccccc23)cc1,-51,4,15*,7,-9,.,11*,13
CC(C)(C)c1ccc(OCc2ccc(C(=O)N/N=C/c3ccc(O)c(O)c3)cc2)cc1,6,-4,25*,63*,0,24,9.8*,6
Cc1c([N+](=O)[O-])cc(C(=O)Nc2ccc(NC(=O)c3ccco3)cc2)cc1[N+](=O)[O-],-1,-8,10*,-2,0,.,-5,8
O=C(COc1ccccc1Cl)Nc1ccc2oc(=O)ccc2c1,-4,-9,12*,-6,0,.,7,6
C[C@@H]1CCCCO[C@@H](CN(C)C(=O)CCC(F)(F)F)[C@@H](C)CN([C@H](C)CO)C(=O)c2cc(NS(=O)(=O)c3cccs3)ccc2O1,.,-7,.,.,.,.,.,.
Cc1cccc(NCC(=O)N/N=C\c2cccc(Oc3ccccc3)c2)c1,-2,-1,12*,-6,0,.,3,4
Cc1nn(Cc2ccccc2Cl)c(C)c1C(=O)NCCN1C(=O)S/C(=C\c2ccccc2)C1=O,-16,-4,20*,12,0,.,12*,5
O=C(CN1CCN(c2ccccc2)CC1)NC(=O)NCc1ccccc1,5,-1,14*,.,0,-13,5,2
CCCCOC(=O)c1ccc(NC(=O)COC(=O)C2CC2C)cc1 (stereo not given),7,-7,3,.,.,-15,.,.

# High-throughput results as filed in PubChem BioAssay.
